These results are taken from ChEMBL document CHEMBL1124657, “Retinobenzoic acids. 2. Structure-activity relationships of chalcone-4-carboxylic acids and flavone-4'-carboxylic acids” (1989).

Test [1] has as its system HL-60. In words: Differentiation inducing activity towards human promyelocytic leukemia cell line HL-60 assayed by nitroblue tetrazolium reduction. In kind it is functional. The settings on record: read-out: ED50 (the source's name). The procedure, abridged: (§1)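 HL-60 cells in RPMI1640 with 5% FCS at 37 °C, 5% CO₂; seeded about 8 × 10⁴ cells/mL and exposed 4 days to compounds from 0.2 mM ethanol stock (final ethanol below 0.5%; ethanol-only controls). Retinoic acid run concurrently. NBT reduction: 20 min at 37 °C with 0.2% NBT and TPA 200 ng/mL in PBS/medium. Formazan-positive cells counted among at least 200 cells. Wright-Giemsa morphology also scored. Five orders of concentration covered, at least three repeats. ED50 taken from NBT data.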

The subject of test [2] is HL-60. In words: Activity relative to retinoic acid in differentiating promyelocytic leukemic HL-60 cells. In kind it is functional, Homo sapiens.
The subject of test [3] is HL-60. In words: Differentiation inducing activity towards human promyelocytic leukemia cell line HL-60 by nitroblue tetrazolium reduction assay; IA is Inactive. The class given is functional, cell-based. The procedure, abridged: as §1
Test [4] relates to HL-60. The test is described as follows: Differentiation inducing activity towards human promyelocytic leukemia cell line HL-60 by nitroblue tetrazolium reduction assay;IA is inactive. In kind it is functional, cell-based. In a few lines: as §1
In test [5] the test system is HL-60. The test is described as follows: Differentiation inducing activity towards human promyelocytic leukemia cell line HL-60 by nitroblue tetrazolium reduction assay;IA is Inactive. In kind it is functional, cell-based. In a few lines: as §1

Calls of active or inactive are those of the source. The rule behind the calls is not given here. Where only a bound is given, the exact number is not on record here.

Regarding `CC1(C)CCC(C)(C)c2cc(C(=O)/C=C/c3ccc(C(=O)O)c(O)c3)ccc21`, the EC50 in test [1] was 1.7 nM. This compound also registered a Relative activity in test [2] of 0.88.

Consider `O=C(O)c1ccc(C(=O)/C=C(\O)c2ccccc2O)cc1`, for which, in test [3], the ED50 result is “inactive”.

Consider `CC1(C)CCC(C)(C)c2cc3c(=O)cc(-c4ccc(C(=O)O)cc4)oc3cc21`, for which the EC50 in test [1] came out at 0.046 nM. In test [2], this compound yielded a Relative activity of 27.4.

As to `COC(=O)c1ccc(/C=C/C(=O)c2ccc3c(c2)C(C)(C)CCC3(C)C)cc1`, the EC50 in test [1] was 30 nM. In test [2], the Relative activity was determined as 0.043.

As for `CCCCOC(=O)c1ccc(/C=C/C(=O)c2ccc3c(c2)C(C)(C)CCC3(C)C)cc1`, the EC50 in test [1] was found to be 27 nM. For the same compound, the Relative activity in test [2] came to 0.063.

On to `CC1(C)CCC(C)(C)c2cc(C(=O)/C=C/c3ccc(C(=O)O)cc3)ccc21`, for which, in test [1], the EC50 worked out at 0.64 nM. The same compound had a Relative activity in test [2] of 2.8.

For the compound `COc1ccc(C(=O)/C=C/c2ccc(C(=O)O)cc2)cc1OC`, the ED50 entry in test [3] is “inactive”.

Turning to `O=C(O)c1ccc(-c2cc(=O)c3ccccc3o2)cc1`, the ED50 result in test [4] is “inactive”.

Take `CC1(C)CCOc2cc3c(=O)cc(-c4ccc(C(=O)O)cc4)oc3cc21`: the EC50 in test [1] was 250 nM. In addition, the Relative activity in test [2] is on record as 0.017.

With `CC1(C)CCC(C)(C)c2cc3c(=O)c(O)c(-c4ccc(C(=O)O)cc4)oc3cc21`, the EC50 in test [1] was 1.2 nM. In addition, in test [2], the Relative activity turned out to be 1.25.

As to `COc1c(-c2ccc(C(=O)O)cc2)oc2cc3c(cc2c1=O)C(C)(C)CCC3(C)C`, the EC50 in test [1] was > 1000 nM. Further, the Relative activity in test [2] is < 0.0001.

On to `CC1(C)CCC(C)(C)c2cc(C(=O)/C=C/c3ccc(C(N)=O)cc3)ccc21`, for which the EC50 in test [1] was > 1000 nM. Besides, in test [2], the Relative activity is < 0.0001.

For `CC(C)(C)c1ccc(O)c(/C(O)=C/C(=O)c2ccc(C(=O)O)cc2)c1`, the EC50 in test [1] is > 1000 nM. In test [2], the Relative activity was < 0.0001.

Regarding `CC1(C)CCSc2ccc(C(=O)/C=C/c3ccc(C(=O)O)cc3)cc21`, the EC50 in test [1] is > 1000 nM. In test [2], the Relative activity was < 0.0001.

For `CCc1ccc(C(=O)/C=C/c2ccc(C(=O)O)cc2)cc1CC`, the EC50 in test [1] was 170 nM. The Relative activity in test [2] amounted to 0.0083.

For the compound `CC(C)(C)c1cccc(C(=O)/C=C/c2ccc(C(=O)O)cc2)c1`, the EC50 in test [1] worked out at 160 nM. Besides, the Relative activity in test [2] was 0.0081.

As for `CC1=C(/C=C/C(C)=C/C=C/C(C)=C/C(=O)O)C(C)(C)CCC1` [TRETINOIN], the EC50 in test [1] came out at 2.4 nM. In test [2], this compound yielded a Relative activity of 1.

Turning to `COc1cc2c(cc1C(=O)/C=C/c1ccc(C(=O)O)cc1)C(C)(C)CCC2(C)C`, the EC50 in test [1] is 3.9 nM. Also, in test [2], the Relative activity is on record as 0.35.

Consider `CC1(C)CCOc2ccc(C(=O)/C=C/c3ccc(C(=O)O)cc3)cc21`, for which the EC50 in test [1] was > 1000 nM. In addition, in test [2], the Relative activity was < 0.0001.

Regarding `O=C(O)c1ccc(/C=C/C(=O)c2ccccc2)cc1`, in test [3], the ED50 entry is “inactive”.

Regarding `CC(C)(C)c1cc(C(=O)/C=C/c2ccc(C(=O)O)cc2)cc(C(C)(C)C)c1`, the EC50 in test [1] came out at 0.21 nM. This compound also displayed a Relative activity in test [2] of 6.4.

As for `CC1(C)CCOc2c(C(=O)/C=C/c3ccc(C(=O)O)cc3)cccc21`, the EC50 in test [1] came out at 690 nM. The same compound had a Relative activity in test [2] of 0.0077.

As for `CC1(C)CCC(C)(C)c2cc(C(=O)/C=C/c3ccc(C(=O)O)cc3)c(O)cc21`, the EC50 in test [1] turned out to be 0.15 nM. In test [2], this compound gave a Relative activity of 1.4.

As for `CC(C)(C)c1ccc2oc(-c3ccc(C(=O)O)cc3)cc(=O)c2c1`, the EC50 in test [1] was > 1000 nM. Besides, in test [2], the Relative activity is < 0.0001.

`CC(C)c1ccc(C(=O)/C=C/c2ccc(C(=O)O)cc2)cc1C(C)C`: the EC50 in test [1] was determined as 0.82 nM. This compound also showed a Relative activity in test [2] of 1.8.

With `CC(C)(C)c1ccc(C(=O)/C=C/c2ccc(C(=O)O)cc2)cc1`, the EC50 in test [1] was 28 nM. The same compound displayed a Relative activity in test [2] of 0.039.

With `Cc1ccc(/C=C/C(=O)c2ccc3c(c2)C(C)(C)CCC3(C)C)cc1`, in test [5], the ED50 entry was “inactive”.

For the compound `CC1(C)CCC(C)(C)c2cc(C(=O)/C=C/c3ccc(C(=O)Cl)cc3)ccc21`, the EC50 in test [1] amounted to 3.3 nM. Moreover, the Relative activity in test [2] was determined as 0.52.

As to `CC(C)(C)c1ccc(C(C)(C)C)c(C(=O)/C=C/c2ccc(C(=O)O)cc2)c1`, the EC50 in test [1] came to 45 nM. Also, the Relative activity in test [2] came to 0.021.

With `CC1(C)CCC(C)(C)c2cc(C(=O)/C=C/c3cccc(C(=O)O)c3)ccc21`, the EC50 in test [1] is > 1000 nM. For the same compound, the Relative activity in test [2] was < 0.0001.

Consider `CC(C)(C)c1ccc(/C(O)=C/C(=O)c2ccc(C(=O)O)cc2)c(O)c1`, for which the EC50 in test [1] came out at 560 nM. In addition, the Relative activity in test [2] amounted to 0.0023.

`CC(C)(C)c1ccc2c(=O)cc(-c3ccc(C(=O)O)cc3)oc2c1`: the EC50 in test [1] is 480 nM. Also, the Relative activity in test [2] came to 0.0058.

As for `CC1(C)CCC(C)(C)c2cc(/C(O)=C/C(=O)c3ccc(C(=O)O)cc3)c(O)cc21`, the EC50 in test [1] worked out at 0.063 nM. For the same compound, the Relative activity in test [2] amounted to 7.6.

For the compound `COC(=O)c1ccc(-c2cc(=O)c3cc4c(cc3o2)C(C)(C)CCC4(C)C)cc1`, the EC50 in test [1] worked out at 0.48 nM. The compound also registered a Relative activity in test [2] of 8.5.

With `Cc1cc2c(cc1C(=O)/C=C/c1ccc(C(=O)O)cc1)C(C)(C)CCC2(C)C`, in test [1], the EC50 came out at 0.54 nM. The compound also had a Relative activity in test [2] of 2.1.
